Test results: ChEMBL document CHEMBL1123566, “Synthesis and cardiac electrophysiological activity of 2- and 3-[(substituted phenyl)alkyl]quinuclidines. Structure-activity relationships” (1987)

Columns and labels:
Canis familiaris [1] = assay: Heart rate was determined by intraduodenal administration of two dosages of 30 mg/kg of compound in anesthetized dogs. Value was reported for experiment 1; format: functional, Canis lupus familiaris
Procedure, shortened: (§1)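 Anesthetized dogs; compound given intraduodenally, generally as two doses, the second a cumulative (high) dose. LV functional refractory period and conduction time measured 15, 30 and 45 min after dosing; heart rate and blood pressure measured during nonpacing intervals. Values are % change from control, given per individual animal. Active if FRP or CT prolonged by ≥12%.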

Canis familiaris [2] = assay: Heart rate was determined by intraduodenal administration of two dosages of 30 mg/kg of compound in anesthetized dogs. Value was reported for experiment 2; format: functional, Canis lupus familiaris; procedure, shortened: as §1
Canis familiaris [3] = assay: Heart rate was determined by intraduodenal administration of two dosages of 30 mg/kg of compound in anesthetized dogs. Value was reported for experiment 3; format: functional, Canis lupus familiaris; procedure, shortened: as §1
Canis familiaris [4] = assay: Conduction time was determined by intraduodenal administration of 30 mg/kg (high dose) of compound in anesthetized dogs. Value was reported for experiment 1; format: functional, Canis lupus familiaris; procedure, shortened: as §1
Canis familiaris [5] = assay: Conduction time was determined by intraduodenal administration of 30 mg/kg (high dose) of compound in anesthetized dogs. Value was reported for experiment 2; format: functional, Canis lupus familiaris; procedure, shortened: as §1
Canis familiaris [6] = assay: Conduction time was determined by intraduodenal administration of 30 mg/kg (high dose) of compound in anesthetized dogs. Value was reported for experiment 3; format: functional, Canis lupus familiaris; procedure, shortened: as §1
Canis familiaris [7] = assay: Conduction time was determined by intraduodenal administration of 10 mg/kg (low dose) of compound in anesthetized dogs. Value was reported for experiment 1; format: functional, Canis lupus familiaris; procedure, shortened: as §1
Canis familiaris [8] = assay: Conduction time was determined by intraduodenal administration of 10 mg/kg (low dose) of compound in anesthetized dogs. Value was reported for experiment 2; format: functional, Canis lupus familiaris; procedure, shortened: as §1
Canis familiaris [9] = assay: Conduction time was determined by intraduodenal administration of 10 mg/kg (low dose) of compound in anesthetized dogs. Value was reported for experiment 3; format: functional, Canis lupus familiaris; procedure, shortened: as §1
Canis familiaris [10] = assay: Heart rate was determined by intraduodenal administration of two dosages of 10 mg/kg of compound in anesthetized dogs. Value was reported for experiment 1; format: functional, Canis lupus familiaris; procedure, shortened: as §1
Canis familiaris [11] = assay: Heart rate was determined by intraduodenal administration of two dosages of 10 mg/kg of compound in anesthetized dogs. Value was reported for experiment 2; format: functional, Canis lupus familiaris; procedure, shortened: as §1
Canis familiaris [12] = assay: Heart rate was determined by intraduodenal administration of two dosages of 10 mg/kg of compound in anesthetized dogs. Value was reported for experiment 3; format: functional, Canis lupus familiaris; procedure, shortened: as §1
Canis familiaris [13] = assay: Left ventricular refractory period was determined by intraduodenal administration of 10 mg/kg (low dose) of compound in anesthetized dogs. Value was reported for experiment 1; format: functional, Canis lupus familiaris, Cardiac ventricle
Procedure, shortened: (§2)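 Anesthetized dogs received two intraduodenal doses, the second cumulative (low dose/high dose). Left ventricular FRP and CT were measured 15, 30 and 45 min after dosing. Heart rate and mean blood pressure were taken during nonpacing intervals. Values are percent change from control. The vehicle was 5% dextrose in water/tragacanth. Activity was defined as ≥12% prolongation of FRP or CT.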

Canis familiaris [14] = assay: Left ventricular refractory period was determined by intraduodenal administration of 10 mg/kg (low dose) of compound in anesthetized dogs. Value was reported for experiment 2; format: functional, Canis lupus familiaris, Cardiac ventricle; procedure, shortened: as §2
Canis familiaris [15] = assay: Left ventricular refractory period was determined by intraduodenal administration of 10 mg/kg (low dose) of compound in anesthetized dogs. Value was reported for experiment 3; format: functional, Canis lupus familiaris, Cardiac ventricle; procedure, shortened: as §2
Canis familiaris [16] = assay: Left ventricular refractory period was determined by intraduodenal administration of 30 mg/kg (high dose) of compound in anesthetized dogs. Value was reported for experiment 1; format: functional, Canis lupus familiaris, Cardiac ventricle; procedure, shortened: as §2
Canis familiaris [17] = assay: Left ventricular refractory period was determined by intraduodenal administration of 30 mg/kg (high dose) of compound in anesthetized dogs. Value was reported for experiment 2; format: functional, Canis lupus familiaris, Cardiac ventricle; procedure, shortened: as §2
Canis familiaris [18] = assay: Left ventricular refractory period was determined by intraduodenal administration of 30 mg/kg (high dose) of compound in anesthetized dogs. Value was reported for experiment 3; format: functional, Canis lupus familiaris, Cardiac ventricle; procedure, shortened: as §2
Canis familiaris [19] = assay: Mean arterial blood pressure was determined by intraduodenal administration of two dosages of 30 mg/kg of compound in anesthetized dogs. Value was reported for experiment 1; format: functional, Canis lupus familiaris; procedure, shortened: as §2
Canis familiaris [20] = assay: Mean arterial blood pressure was determined by intraduodenal administration of two dosages of 30 mg/kg of compound in anesthetized dogs. Value was reported for experiment 2; format: functional, Canis lupus familiaris; procedure, shortened: as §2
Canis familiaris [21] = assay: Mean arterial blood pressure was determined by intraduodenal administration of two dosages of 30 mg/kg of compound in anesthetized dogs. Value was reported for experiment 3; format: functional, Canis lupus familiaris
Canis familiaris [22] = assay: Mean arterial blood pressure was determined by intraduodenal administration of two dosages of 10 mg/kg of compound in anesthetized dogs. Value was reported for experiment 1; format: functional, Canis lupus familiaris; procedure, shortened: as §2
Canis familiaris [23] = assay: Mean arterial blood pressure was determined by intraduodenal administration of two dosages of 10 mg/kg of compound in anesthetized dogs. Value was reported for experiment 2; format: functional, Canis lupus familiaris; procedure, shortened: as §2
Canis familiaris [24] = assay: Mean arterial blood pressure was determined by intraduodenal administration of two dosages of 10 mg/kg of compound in anesthetized dogs. Value was reported for experiment 3; format: functional, Canis lupus familiaris
Canis familiaris [25] = species: Canis familiaris; assay: In vitro electrophysiological evaluation in canine cardiac ventricular muscle reported as maximum % change for conduction time(CT) at 0.1-10 uM concentration range; Minimal (<10% decrease or increase in CT).; format: functional, Canis lupus familiaris, Muscle tissue
Procedure, shortened: (§3)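 Canine right ventricle and papillary muscle strips in oxygenated Tyrode's solution, fitted with stimulating and recording electrodes. The extra-stimulus conduction-interval method was adapted for in vitro use. FRP and CT were read from a conduction-interval curve before and after various compound concentrations, and expressed as percent change from control. Compounds were taken from 10 mM deionized-water stock into Tyrode's. Each strip was used once as its own control.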

Canis familiaris [26] = species: Canis familiaris; assay: In vitro electrophysiological evaluation in canine cardiac ventricular muscle reported as % change for the functional refractory period (FRP) at 10 uM at concentration range of 0.1-10 uM; design: species or system Canis lupus familiaris, Muscle tissue; procedure, shortened: as §3
Canis familiaris [27] = species: Canis familiaris; assay: In vitro electrophysiological evaluation in canine cardiac ventricular muscle reported as % change for conduction time(CT) at 10 uM at 0.1-10 uM concentration range; Minimal (<10% decrease or increase in CT).; format: functional, Canis lupus familiaris, Muscle tissue
Canis familiaris [28] = species: Canis familiaris; assay: In vitro electrophysiological evaluation in canine cardiac ventricular muscle reported as maximum % change for functional refractory period (FRP) at 0.1-10 uM concentration range; concentration at which it occurred is 10 uM; design: species or system Canis lupus familiaris, Muscle tissue; procedure, shortened: as §3
Canis familiaris [29] = species: Canis familiaris; assay: In vitro electrophysiological evaluation in canine cardiac Purkinje fibres reported as percent change Vmax at 10 uM at concentration range of 0.1-10 uM; Minimal (<10% decrease or increase in V max).; format: functional; conditions: Canis lupus familiaris, Purkinje fiber
Procedure, shortened: (§4)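 Canine cardiac Purkinje fibres, intracellular microelectrode recording, paced at a basic cycle length of 1 s. APD95 and Vmax read simultaneously. Compound: 10 mM stock in deionized water, diluted into Tyrode's solution, tested over the stated concentration range. Each fibre used once as its own control. Result is % change from control, given at 10 µM or as the maximum with its concentration. M = <10% decrease or an increase in Vmax.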

Canis familiaris [30] = species: Canis familiaris; assay: In vitro electrophysiological evaluation in canine cardiac Purkinje fibres reported as percent change Vmax at 10 uM at concentration range of 1-100 uM.; format: functional; conditions: Canis lupus familiaris, Purkinje fiber; procedure, shortened: as §4
Canis familiaris [31] = species: Canis familiaris; assay: In vitro electrophysiological evaluation in canine cardiac Purkinje fibres reported as percent change Vmax at 10 uM at concentration range of 1-100 uM; Minimal (<10% decrease or increase in V max).; format: functional; conditions: Canis lupus familiaris, Purkinje fiber; procedure, shortened: as §4
Canis familiaris [32] = species: Canis familiaris; assay: In vitro electrophysiological evaluation in canine cardiac Purkinje fibres reported as percent change Vmax at concentration range of 1-100 uM; conduction block; format: functional; conditions: Canis lupus familiaris; Purkinje fiber; procedure, shortened: as §4
Canis familiaris [33] = species: Canis familiaris; assay: In vitro electrophysiological evaluation in canine cardiac Purkinje fibres reported as percent change Vmax at concentration range of 0.1-10 uM; Minimal (<10% decrease or increase in V max).; format: functional; conditions: Canis lupus familiaris; Purkinje fiber; procedure, shortened: as §4
Canis familiaris [34] = species: Canis familiaris; assay: In vitro electrophysiological evaluation in canine cardiac Purkinje fibres reported as % change for action potential duration at a concentration of 10 uM; format: functional, Canis lupus familiaris, Purkinje fiber; procedure, shortened: as §4
Canis familiaris [35] = species: Canis familiaris; assay: In vitro electrophysiological activity in canine cardiac occurred is 100 uM; format: functional, Canis lupus familiaris, Heart
Canis familiaris [36] = species: Canis familiaris; assay: In vitro electrophysiological activity in canine cardiac occurred is 10 uM; format: functional, Canis lupus familiaris, Heart

## CC(=O)C(CC1C(=O)C2CCN1CC2)C(=O)c1ccc(Cl)cc1.Cl (stereo unspecified)
Canis familiaris [1]
  HR: 2%
Canis familiaris [2]
  HR: -28%
Canis familiaris [3]
  HR: -22%
Canis familiaris [4]
  CT: 9%
Canis familiaris [5]
  CT: 7%
Canis familiaris [6]
  CT: 13%
Canis familiaris [7]
  CT: 3%
Canis familiaris [8]
  CT: 0%
Canis familiaris [9]
  CT: 8%
Canis familiaris [10]
  HR: 1%
Canis familiaris [11]
  HR: -14%
Canis familiaris [12]
  HR: -15%
Canis familiaris [13]
  LV FRP: 4%
Canis familiaris [14]
  LV FRP: 11%
Canis familiaris [15]
  LV FRP: 11%
Canis familiaris [16]
  LV FRP: 1%
Canis familiaris [17]
  LV FRP: 18%
Canis familiaris [18]
  LV FRP: 15%
Canis familiaris [19]
  Mean blood pressure: -6%
Canis familiaris [20]
  Mean blood pressure: -16%
Canis familiaris [21]
  Mean blood pressure: 7%
Canis familiaris [22]
  Mean blood pressure: -5%
Canis familiaris [23]
  Mean blood pressure: -4%
Canis familiaris [24]
  Mean blood pressure: 7%
Canis familiaris [25]
  CT: <10%
Canis familiaris [26]
  FRP: 24%
Canis familiaris [27]
  CT: <10%
Canis familiaris [28]
  FRP: 24%
Canis familiaris [29]
  Vmax: < 10%
Canis familiaris [30]
  Vmax: -10%
Canis familiaris [31]
  Vmax: < 10%
Canis familiaris [32]
  Vmax: 100%
Canis familiaris [33]
  Vmax: < 10%
Canis familiaris [34]
  APD95: 23%
Canis familiaris [35]
  APD95: -16%
Canis familiaris [36]
  APD95: 23%
